Measured values pooled from the literature.
Lines come from different studies, so protocols differ.
MAP3K9: Mitogen-activated protein kinase kinase kinase 9 (MAP3K9, Homo sapiens, UniProt P80192)
PTGS1: Prostaglandin G/H synthase 1 (PTGS1, Ovis aries, UniProt P05979)
BAZ2B bromodomain: Bromodomain adjacent to zinc finger domain protein 2B, bromodomain (BAZ2B, Homo sapiens, UniProt Q9UIF8)
SIRT3: NAD-dependent protein deacetylase sirtuin-3, mitochondrial (SIRT3, Homo sapiens, UniProt Q9NTG7)

| Structure (SMILES) | target | assay | setting | quantity | value |
| --- | --- | --- | --- | --- | --- |
| COc1cc(NC(C)=O)c(Cl)cc1C(=O)Nc1nccs1 | D(1A) dopamine receptor (DRD1, Homo sapiens, UniProt P21728) | cell-free assay | 10 µM | inhibition | -7.2% |
| Oc1ccc(-c2nc(-c3ccncc3)c(-c3ccc(F)cc3)[nH]2)cc1 | Transcription initiation factor TFIID subunit 1-like, BD1 (TAF1L, Homo sapiens, UniProt Q8IZX4) | thermal stability, DSF | 10 µM | ΔTm | 0.17 °C |
| O=C(NCCCNc1nc(Nc2cccc(NC(=O)N3CCCC3)c2)ncc1Br)C1CCC1 | MAP3K9 | enzyme activity, inhibitor, radiometric | 1 µM | remaining activity | 0% |
| Oc1cccc(Nc2nc(-c3ccc(F)cc3F)cs2)c1 | Type-2 angiotensin II receptor (AGTR2, Homo sapiens, UniProt P50052) | cell-free assay | 10 µM | inhibition | -5.6% |
| CCCCCCNC(=O)c1ccccc1SC(C)=O | PTGS1 | enzyme activity, inhibitor, mass spectrometry | – | kinact | 0.0103 s⁻¹ |
| C[S+]([O-])c1ccc(-c2nc(-c3ccncc3)c(-c3ccc(F)cc3)[nH]2)cc1 (stereo not drawn) | BAZ2B bromodomain | thermal stability, DSF | 10 µM | ΔTm | 0.21 °C |
| CCOCCOCCOCCNC(=S)NCCCC[C@H](NS(C)(=O)=O)C(=O)N[C@@H](C)C(=O)N[C@@H](CCCNC(=N)N)C(N)=O | SIRT3 | enzyme activity, inhibitor | 100 µM | inhibition | 16% |
| CCCCC[C@@H]1CC(=O)c2cc(Cl)cc(Br)c2O1 | SIRT3 | enzyme activity, inhibitor, fluorescence | 200 µM | inhibition | 3.9% |
| Cc1cnc(Nc2ccc(OCCN3CCCC3)cc2)nc1Nc1cccc(S(=O)(=O)NC(C)(C)C)c1 | Transcription initiation factor TFIID subunit 1-like, BD2 (TAF1L, Homo sapiens, UniProt Q8IZX4) | thermal stability, DSF | 10 µM | ΔTm | 0.91 °C |
| CCCCC#CCNC(=O)c1ccccc1SC(C)=O | PTGS1 | enzyme activity, inhibitor, mass spectrometry | – | kinact | 0.0367 s⁻¹ |
| CCCCCc1cc(=O)c2cc(Cl)cc(Br)c2o1 | SIRT3 | enzyme activity, inhibitor, fluorescence | 200 µM | inhibition | 4.5% |
| Cc1cc2c(cc1N1C(=O)c3cccc4c(Cl)ccc(c34)C1=O)n(C)c(=O)n2C | BAZ2B bromodomain | thermal stability, DSF | 10 µM | ΔTm | 0.6 °C |
| CCCCCC1CC(=O)c2ccccc2O1 (stereo not drawn) | SIRT3 | enzyme activity, inhibitor, fluorescence | 200 µM | inhibition | 0.8% |
| NS(=O)(=O)c1ccc(CNc2ccnc(Nc3cccc(CN4CCOCC4)c3)n2)cc1 | Serine/threonine-protein kinase MARK1 (MARK1, Homo sapiens, UniProt Q9P0L2) | enzyme activity, inhibitor, radiometric | 1 µM | remaining activity | 102% |
| NS(=O)(=O)c1ccc(Nc2nc(-c3ccc(F)cc3)c3ccccc3n2)cc1 | Peregrin (BRPF1, Homo sapiens, UniProt P55201) | binding, competition with immobilised ligand | 1 µM | remaining binding | 76% |
| CCCOc1ccc(OC)c(F)c1C(=O)c1ccc(C(=O)N[C@@H]2CNC[C@H]2NC(=O)c2ccc3[nH]ncc3c2)cc1 | Serine/threonine-protein kinase MRCK alpha (CDC42BPA, Homo sapiens, UniProt Q5VT25) | enzyme activity, inhibitor | 0.1 µM | remaining activity | 66% |
| Cc1nn(CC(F)(F)F)cc1Nc1ncc(Br)c(NCCCNC(=O)C2CCC2)n1 | MAP3K9 | enzyme activity, inhibitor, radiometric | 1 µM | remaining activity | 21% |
| COc1cc(Cl)c(C(=O)N[C@@H](CN[C@H]2CC[C@@H](N)CC2)Cc2ccc(C#N)cc2)cc1-c1ccc(CN[C@H](C)c2ccc(C)cc2)o1 | Transcription initiation factor TFIID subunit 1-like (TAF1L, Homo sapiens, UniProt Q8IZX4) | enzyme activity, inhibitor | 1 µM | remaining activity | 96% |
